Assay results: ChEMBL document CHEMBL2203235, “Optimization of a natural product-based class of γ-secretase modulators” (J Med Chem, 2012)

Legend:
CHO-2B7 [1] = assay: Modulation of gamma secretase in CHO-2B7 cells assessed as reduction in amyloid beta 42 level at 20 uM after 5 hrs by MSD ELISA; assay type: cell-based; set-up: scale not given: the % may be the effect or the level left; conditions: Cricetulus griseus
[2] = Modulation of gamma secretase in CHO-2B7 cells assessed as reduction in amyloid beta 42 level after 5 hrs by MSD ELISA; assay type: cell-based; conditions: Cricetulus griseus, CHO-2B7, 5 h
[3] = (§1) Metabolic stability in human liver microsomes assessed as compound remaining at 1 uM at 60 mins by LC/MS/MS analysis in absence of NADPH; assay type: ADME, Microsome; conditions: liver microsomes, read-out: Stability
Method in brief: (§2)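 Human liver microsomes were run without NADPH as a qualitative read of susceptibility to enzymatic hydrolysis. The read-out was percent parent remaining at 60 min.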

[4] = Modulation of gamma secretase in CHO-2B7 cells assessed as reduction in amyloid beta 40 level after 5 hrs by MSD ELISA; assay type: cell-based; conditions: Cricetulus griseus, CHO-2B7, 5 h
Liver microsomes [5] = assay: as §1; assay type: ADME, Microsome; conditions: microsomes, 1 h, 1 µM; method in brief: as §2
CHO-2B7 [6] = assay: Modulation of gamma secretase in CHO-2B7 cells assessed as reduction in amyloid beta 40 level at 20 uM after 5 hrs by MSD ELISA; assay type: cell-based; set-up: scale not given: the % may be the effect or the level left; conditions: Cricetulus griseus
Liver microsomes [7] = assay: Metabolic stability in human liver microsomes at 1 uM after 60 mins by LC/MS/MS analysis; conditions: 1 h

`C[C@@H]1C[C@H]([C@H](O)C(C)(C)O)O[C@H]2[C@H]1[C@@]1(C)CC[C@@]34C[C@@]35CC[C@H](O[C@H]3CN(C(=O)C6(C)COC6)CCO3)C(C)(C)[C@@H]5CC[C@H]4[C@]1(C)[C@H]2O` showed an Activity (CHO-2B7 [1]) of 50% and an IC50 [2] of 0.07 µM.
For `CNC(=O)O[C@@H]([C@H]1C[C@@H](C)[C@H]2[C@H](O1)[C@H](O)[C@@]1(C)[C@@H]3CC[C@H]4C(C)(C)[C@@H](O)CC[C@@]45C[C@@]35CC[C@]21C)C(C)(C)O`, the Activity (CHO-2B7 [1]) was 27% and the remaining at 1 h, 1 µM [3] was 96%.
Compound `CC(C)[C@@H](OC(=O)N(C)C)[C@H]1C[C@@H](C)[C@H]2[C@H](O1)[C@H](O)[C@@]1(C)[C@@H]3CC[C@H]4C(C)(C)[C@@H](OC(N)=O)CC[C@@]45C[C@@]35CC[C@]21C` has an IC50 [4] of 19 µM, a Stability (Liver microsomes [5]) of 131% and an IC50 [2] of 0.92 µM.
`C[C@@H]1C[C@H]([C@H](O)C(C)(C)O)O[C@H]2[C@H]1[C@@]1(C)CC[C@@]34C[C@@]35CC[C@H](O[C@H]3CN(C(=O)c6nccn6C)CCO3)C(C)(C)[C@@H]5CC[C@H]4[C@]1(C)[C@H]2O` showed an Activity (CHO-2B7 [1]) of 5% and an IC50 [2] of 0.13 µM.
Compound `CNC(=O)O[C@H](C(C)C)[C@H]1C[C@@H](C)[C@H]2[C@H](O1)[C@H](O)[C@@]1(C)[C@@H]3CC[C@H]4C(C)(C)[C@@H](OC(=O)N5CCOCC5)CC[C@@]45C[C@@]35CC[C@]21C` has an Activity (CHO-2B7 [6]) of 17%, a Stability (Liver microsomes [5]) of 139% and an IC50 [2] of 4.6 µM.
For `CC(C)[C@@H](OC(=O)N1CCC1)[C@H]1C[C@@H](C)[C@H]2[C@H](O1)[C@H](O)[C@@]1(C)[C@@H]3CC[C@H]4C(C)(C)[C@@H](OC(=O)N5CCC5)CC[C@@]45C[C@@]35CC[C@]21C`, the Stability (Liver microsomes [7]) was “Stable”, the IC50 [4] was 10 µM and the Stability (Liver microsomes [5]) was 158%. It also gave an IC50 [2] of 0.47 µM.
`CC(C)[C@@H](OC(N)=O)[C@H]1C[C@@H](C)[C@H]2[C@H](O1)[C@H](O)[C@@]1(C)[C@@H]3CC[C@H]4C(C)(C)[C@@H](OC(=O)NC5CNC5)CC[C@@]45C[C@@]35CC[C@]21C` gave an IC50 [4] of 4 µM, a Stability (Liver microsomes [5]) of 121% and an IC50 [2] of 0.16 µM.
With `CC(C)[C@@H](OC(N)=O)[C@H]1C[C@@H](C)[C@H]2[C@H](O1)[C@H](O)[C@@]1(C)[C@@H]3CC[C@H]4C(C)(C)[C@@H](OC(=O)N5CCOCC5)CC[C@@]45C[C@@]35CC[C@]21C` the Activity (CHO-2B7 [6]) was 32%, the Stability (Liver microsomes [5]) was 130% and the IC50 [2] was 3.4 µM.
With `CC(C)[C@@H](OC(=O)N1CCC1)[C@H]1C[C@@H](C)[C@H]2[C@H](O1)[C@H](O)[C@@]1(C)[C@@H]3CC[C@H]4C(C)(C)[C@@H](OC(=O)NC5CNC5)CC[C@@]45C[C@@]35CC[C@]21C` the Stability (Liver microsomes [7]) was “Stable”, the IC50 [4] was 2.6 µM and the Stability (Liver microsomes [5]) was 127%. For the same compound, the IC50 [2] was 0.1 µM.
`C[C@@H]1C[C@H]([C@H](O)C(C)(C)O)O[C@H]2[C@H]1[C@@]1(C)CC[C@@]34C[C@@]35CC[C@H](O[C@H]3CN(CC(N)=O)CCO3)C(C)(C)[C@@H]5CC[C@H]4[C@]1(C)[C@H]2O` gave an Activity (CHO-2B7 [1]) of 0% and an IC50 [2] of 0.06 µM.
For `CNC(=O)O[C@H](C(C)C)[C@H]1C[C@@H](C)[C@H]2[C@H](O1)[C@H](O)[C@@]1(C)[C@@H]3CC[C@H]4C(C)(C)[C@@H](OC(=O)N5CCC5)CC[C@@]45C[C@@]35CC[C@]21C`, the Activity (CHO-2B7 [6]) was 47%, the Stability (Liver microsomes [5]) was 152% and the IC50 [2] was 17 µM.
In the case of `CC(C)[C@@H](OC(=O)N(C)C)[C@H]1C[C@@H](C)[C@H]2[C@H](O1)[C@H](O)[C@@]1(C)[C@@H]3CC[C@H]4C(C)(C)[C@@H](OC(=O)N5CCOCC5)CC[C@@]45C[C@@]35CC[C@]21C`, the Activity (CHO-2B7 [6]) is reported as 17%, the remaining at 1 h, 1 µM [3] is reported as 118% and the IC50 [2] is reported as 7.4 µM.
For `CC(C)[C@@H](OC(=O)N1CCC1)[C@H]1C[C@@H](C)[C@H]2[C@H](O1)[C@H](O)[C@@]1(C)[C@@H]3CC[C@H]4C(C)(C)[C@@H](OC(N)=O)CC[C@@]45C[C@@]35CC[C@]21C`, the Stability (Liver microsomes [5]) was 150%.
